Measured values as given in publication PMC4943881 (Biochemistry, 2015).
Read-outs that look alike come from different tables or passages of the source. Blank lines part the entries; values can stand above or below the compound they belong to. Where a SMILES comes first, the peptide text is derived from it.

Experiments:
[1] = target: T1, 2P-ERK2 (active ERK2) (Rattus norvegicus, UniProt P63086); assay: NMR; type: binding
[2] = target: T2, 0P-ERK2 (inactive ERK2) (Rattus norvegicus, UniProt P63086); assay: NMR; type: binding
[3] = target: 0P-ERK2 mutant that was binding competent only at the DEJL-site; conditions: full-length Elk1 protein and 0P-ERK2 mutant binding competent only at the DEJL-site; cited from earlier work
[4] = target: Elk1F peptide DEF-site peptide (Homo sapiens) (UniProt P19419); conditions: cited from earlier work
[5] = tested on: Tyr-185 phosphorylated (pY) ERK2; conditions: formation of the ternary MBP-bound complex of pY ERK2; cited from earlier work
[6] = tested on: 2P-p38α; conditions: cited from earlier work
[7] = target: 0P-p38α; conditions: read-out: binding affinity of ATP; cited from earlier work
[8] = target: T1, 2P-ERK2 (active ERK2); assay: NMR; type: binding; conditions: estimated, slow/intermediate exchange prevented accurate determination
[9] = target: T2, 0P-ERK2 (inactive ERK2); assay: NMR; type: binding; conditions: estimated, slow/intermediate exchange prevented accurate determination
Outline: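 Unphosphorylated ERK2 from E. coli BL21(DE3), ILV-methyl-labeled in a protonated background, ~0.26 mM in 50 mM Tris pH 7.4, 150 mM NaCl, 5 mM MgSO4, 0.1 mM EDTA, 5 mM DTT, 99% D2O, 2.5% glycerol. AMP-PNP titrated at 0, 0.1, 0.2, 0.3, 1.0, 2.1, 4.2 mM; 5 h 2D TROSY-HMQC per point, 25 °C, 800 MHz; combined methyl CSP (1H, 0.25×13C).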

Kd [1]: 30 ± 3 µM | Kd [2]: 10 ± 1 µM
Compound: CC(C)C[C@H](NC(=O)[C@H](CO)NC(=O)[C@@H]1CCCN1C(=O)[C@H](CO)NC(=O)[C@H](CC(C)C)NC(=O)[C@@H]1CCCN1C(=O)[C@H](CC(C)C)NC(=O)[C@H](CCC(=O)O)NC(=O)[C@H](CC(C)C)NC(=O)[C@H](CC(=O)O)NC(=O)[C@H](CCCNC(=N)N)NC(=O)[C@@H]1CCCN1C(=O)[C@H](CCCCN)NC(=O)[C@H](CCCNC(=N)N)NC(=O)CNC(=O)[C@H](CCCCN)NC(=O)[C@@H](N)CCC(N)=O)C(=O)O [Elk1D] (H-QKGRKPRDLELPLSPSL-OH)

Compound: full-length Elk1 protein: full-length transcription factor Elk1, a substrate of ERK2
Kd [3]: 5 µM

Compound: ERK2 (2P-ERK2) (from UniProt P63086)
Kd [4]: 8 µM

Compound: Nc1ncnc2c1ncn2[C@@H]1O[C@H](COP(=O)(O)OP(=O)(O)OP(=O)(O)O)[C@@H](O)[C@H]1O [ATP]
koff, ATP [5]: 0.5 s⁻¹ | increase in the binding affinity of ATP upon phosphorylation ([6]; 2P-p38α versus 0P-p38α): > 30 fold | Kd ([6]; read-out: binding affinity of ATP, 2P-p38α): 430 µM | Kd [7]: > 15000 µM

Kd [8]: 200 to 500 µM | Kd [9]: 200 to 500 µM
Compound: Nc1ncnc2c1ncn2[C@@H]1O[C@H](COP(=O)(O)OP(=O)(O)NP(=O)(O)O)[C@@H](O)[C@H]1O [AMP-PNP, adenosine 5′-(β,γ-imido)triphosphate]
